Data: paper PMC4980077 (The FEBS journal, 2016)
Residue numbers refer to the chain shown, from its start. Names and notes keep the numbering of the source.

B1: smAKAP-S66D: recombinant smAKAP with Ser66 mutated to an aspartic acid (protein, UniProt Q9BSF0 2-95, looked up, variant S66D)
Small membrane A-kinase …: GCMKSKQTFPFPTIYEGEKQHESEEPFMPEERCLPRMASPVNVKEEVKEPPGTNTVILEYAHRLDQDILCDALQQWACNNIKYHDIPYIESEGP
B2: smAKAP-S66E-GFP: phosphomimetic mutant GFP fusion (protein, UniProt Q9BSF0 2-95, looked up, variant S66E)
Small membrane A-kinase …: B1 Small membrane A-kinase … with D65E
modifications: GFP fusion
B3: smAKAP-S66D-GFP: phosphomimetic mutant GFP fusion (protein, UniProt Q9BSF0 2-95, looked up, variant S66D)
Small membrane A-kinase …: B1 Small membrane A-kinase …
modifications: GFP fusion

Assays:
PKA-Cα = assay: 32P phosphorylation; assay type: biochemical; details: PKA-Cα 20 nM, pH 7.5; n = 3
In short: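 Substrate was His-tagged human smAKAP (wild type, or S66D with PKA-Cα) at 10 μM. It was incubated with 20 nM recombinant kinase in 50 mM MOPS pH 7.5 containing 10 mM MgCl2, 200 μM ATP and [32P]ATP. Aliquots were quenched in 30% acetic acid at 0, 5, 10 and 15 min. Results are means ± SD of 3 independent experiments.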

PKA-RIβ = assay: Confocal colocalization with PKA-RIβ-mKO2 in HeLa cells; assay type: cell-based; details: for localization of PKA-RIβ on co-transfection: phosphomimetic mutant + PKA-RIβ-mKO2
In short: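 HeLa cells co-expressed GFP-tagged smAKAP (wild type, S66E or S66D) with mKO2-tagged PKA-RIα or RIβ. Cells were washed in ice-cold PBS, fixed in ice-cold 4% formaldehyde in PBS, washed twice and imaged by confocal microscopy through a 63× oil objective. Stimulated cells received calyculin A plus 8-CPT-cAMP and were imaged live.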

PKA-RIα = assay: Confocal colocalization with PKA-RIα in HeLa cells; assay type: cell-based; details: phosphomimetic mutant + PKA-RIα-mKO2

Molecule	phosphorylation by PKA (PKA-Cα)	localization of PKA-RIβ on co-transfection (PKA-RIβ)	colocalization with PKA-RIβ-mKO2 (PKA-RIβ; transfected, confocal, unstimulated)	localization of PKA-RIα on co-transfection (PKA-RIα)
B1	no detectable levels of phosphorylation	–	–	–
B2	–	predominantly resided in the cytoplasm	no colocalization occurs	predominantly resided in the cytoplasm
B3	–	predominantly resided in the cytoplasm	–	predominantly resided in the cytoplasm
